This is a sample that favours compounds with a hit; in the whole collection about 1.2% have one here.
G6PDH counter: counter-screen for G6PDH assay hits: L. mesenteroides G6PDH inhibition. 200,000 tested, 0.12% active. Purified L. mesenteroides G6PDH, diaphorase/resazurin coupled fluorescence, 45 min. inhibition, % at 5 µM; in the data active = inhibition above about 50%
Diaphorase inh: inhibits diaphorase or chemically oxidizes, flagging diaphorase assay artifacts | inhibition, % at 20 µM | diaphorase resazurin-to-resorufin fluorescence, NADH, 16 min; bacterial (C. kluyveri) enzyme, not human | 190,000 tested, 0.69% active;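 active = primary screen inhibition at 20 µM above a set limit, cut at about 50% in these data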;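 note: plate controls were DMSO with full reaction for no effect and wells lacking NADH for full effect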
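Detection: fluorescence of resorufin formed from resazurin, Ex 544/Em 590 nm; test system: Clostridium kluyveri diaphorase enzyme; amount: 0.14 U/mL diaphorase, enzyme working solution; times: 16-min room-temperature incubation before reading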
HKDC1 inh: HKDC1 (human) hexokinase inhibition; Q2TB90; recombinant HKDC1, G6PDH/diaphorase resazurin coupled fluorescence; inhibition, % at 20 µM; 340,000 tested, 0.16% active;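 active = inhibition above about 35% when tested at 20 µM, limit read from the data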;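 note: plate controls were DMSO wells with enzyme for no effect and DMSO wells lacking enzyme for full effect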
Target sequence (Q2TB90 whole entry, looked up): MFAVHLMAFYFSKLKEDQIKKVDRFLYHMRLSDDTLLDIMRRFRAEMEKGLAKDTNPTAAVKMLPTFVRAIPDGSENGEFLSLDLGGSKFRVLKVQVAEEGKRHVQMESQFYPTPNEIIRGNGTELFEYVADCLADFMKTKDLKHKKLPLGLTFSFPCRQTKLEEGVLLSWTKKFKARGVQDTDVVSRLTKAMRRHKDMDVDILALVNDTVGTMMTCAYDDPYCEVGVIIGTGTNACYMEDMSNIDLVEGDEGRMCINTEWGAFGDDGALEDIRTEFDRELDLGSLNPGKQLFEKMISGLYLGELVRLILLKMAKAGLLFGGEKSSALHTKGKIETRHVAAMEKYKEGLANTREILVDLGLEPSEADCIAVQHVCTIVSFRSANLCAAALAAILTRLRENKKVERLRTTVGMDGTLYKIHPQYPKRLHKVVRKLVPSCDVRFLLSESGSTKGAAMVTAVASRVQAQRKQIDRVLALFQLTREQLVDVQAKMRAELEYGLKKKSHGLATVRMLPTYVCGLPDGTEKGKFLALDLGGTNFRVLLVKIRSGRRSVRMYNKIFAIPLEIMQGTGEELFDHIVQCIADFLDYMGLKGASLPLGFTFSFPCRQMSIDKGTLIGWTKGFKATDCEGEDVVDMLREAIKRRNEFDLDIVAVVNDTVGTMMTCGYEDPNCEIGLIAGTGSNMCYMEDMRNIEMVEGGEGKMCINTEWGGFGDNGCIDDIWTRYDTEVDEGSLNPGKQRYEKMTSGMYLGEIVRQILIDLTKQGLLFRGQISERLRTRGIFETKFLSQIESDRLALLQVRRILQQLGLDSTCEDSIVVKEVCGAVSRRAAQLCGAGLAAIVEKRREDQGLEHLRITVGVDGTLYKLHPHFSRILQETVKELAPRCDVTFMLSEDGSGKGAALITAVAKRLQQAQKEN
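Incubation: 90 min at room temperature in dark / Material: recombinant HKDC1 (HK5) hexokinase enzyme, produced in-house / Quantity: enzyme 5 µg/mL final / Compound: one dose of 20 µM, 1% DMSO / Reagent: glucose and ATP substrates / Buffer or medium: Tris pH 8.0 buffer with MgCl2, Tween-20, BSA, BME / Technique: resorufin fluorescence at 613 nm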
PfG6PD inh: PfG6PD (Plasmodium falciparum) enzyme inhibition; PfGluPho enzyme, NADPH resazurin-diaphorase fluorescence; 350,000 tested, 0.78% active; inhibition, % at 20 µM;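 active = inhibition reaching at least a set limit at 20 µM in the primary screen, cut at about 59% in these data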;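 note: 0% = DMSO wells with substrate and 100% = DMSO wells lacking glucose-6-phosphate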
HKDC1 act conf: HKDC1 (human) activation, single-dose confirmed; 740 tested, 14% active; inhibition, % at 20 µM; recombinant HKDC1, G6PDH/diaphorase resazurin fluorescence; stronger effect = lower value; AID 504708; shares compounds with HKDC1 inh;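 active = inhibition at or below a set negative limit, negative inhibition meaning the enzyme was activated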
The depositor's hits bear a star; . = no result shown; ! = not confirmed by another sample.

SMILES	G6PDH counter	Diaphorase inh	HKDC1 inh	PfG6PD inh	HKDC1 act conf
Cn1c(SCc2ccccc2)nccc1=O	.	.	7.8	-12.1	.
CCN(CC)Cc1cc(O)c(CN(CC)CC)cc1O	56.9*	53.1*	47.2*	75.9*	41.2
CC(=O)c1c(C)oc2c1C(=O)c1ccccc1C2=O	3.7	16.1	1.8	-38.8	.
Oc1ccc(/C=N/Nc2ncc(Br)cn2)c(O)c1	45.4	34.6	39.0*	5.2	44.6
NC(=NCCCCCCN=C(N)/N=C(\N)Nc1ccc(Cl)cc1)/N=C(\N)Nc1ccc(Cl)cc1	.	.	53.2*!	46.5	46.4
O=C(N=Nc1c(O)[nH]c2ccc(F)cc12)c1ccc(NS(=O)(=O)c2cccs2)cc1	.	.	15.4	1.4	.
CC(CCc1ccccc1)NC(=O)CNC(=O)c1ccccc1Br (centres undefined)	.	.	-6.8	13.6	.
CC1(C)Cc2c(c(N3CCOCC3)nc3sc4c(NCC5CCCO5)nnnc4c23)CS1 (centres undefined)	.	.	44.9*	52.1	12.0
Cc1cccc(C)c1Nc1nnc(SCc2cn3cccc(C)c3n2)s1	15.6	47.4	33.5	16.2	54.1
COC1CC(N)C2OC(c3ccccc3)OCC2O1 (centres undefined)	.	.	.	-9.5	.
CC(C)CNC(=O)COC(=O)CNC(=O)c1cc(Cl)cc([N+](=O)[O-])c1	-4.8	10.9	-51.8	14.6	-24.3
CC[n+]1c(/C=C2/C=C(C)CC(C)(C)C2)sc2ccc(OC)cc21	12.7	0.1	0.8	45.4	.
Cc1cccc(/C=C/C(=O)c2ccc([N+](=O)[O-])o2)c1	.	.	49.6*	47.9	11.5
Cc1cc(=O)[nH]c2sc(C(=O)N3c4ccccc4CC3C)c(N)c12 (centres undefined)	.	.	1.8	-16.6	.
CC(CN1C(C)CCCC1C)OC(=O)c1cccc(Br)c1 (centres undefined)	.	.	-2.5	6.3	.
Cc1cc(C(F)F)n2ncc(C(=O)NCCc3ccc(Cl)cc3)c2n1	-6.0	48.8	38.6*	17.1	36.2
COc1ccc(/C=C/C(=O)OCC(=O)c2cc(C)ccc2C)cc1	.	.	.	16.1	.
O=C(CNC(=O)c1cccs1)N/N=C/c1ccc(O)cc1O	-10.3	12.8	-46.4	-28.4	-25.9
Cc1ccc(S(=O)(=O)NN=Cc2ccccc2Cl)cc1	.	.	.	-7.0	.
O=C1CSC(=S)N1Nc1ccccc1	.	.	-44.4	25.5	-17.4
CCOC(=O)c1c(NC(=O)CSc2nnnn2-c2ccc(OC)cc2)sc(C)c1C	5.2	3.8	-48.5	90.1*	-42.3*
O=[N+]([O-])c1ccc(NN=Cc2ccc(O)cc2O)nc1	.	.	37.1*	4.2	50.8
Cc1ccc(Nc2ccc(NCc3ccccc3)nn2)cc1C	-0.2	10.6	-8.1	4.0	.
Cc1ccn2cc(-c3cnoc3C)nc2c1	-3.5	11.6	-5.3	16.6	.
O=C1/C(=C\c2ccco2)SC(=S)N1C1CCS(=O)(=O)C1 (centres undefined)	.	.	1.4	34.4	.
SMILES	G6PDH counter	Diaphorase inh	HKDC1 inh	PfG6PD inh	HKDC1 act conf
COCCNc1ccc([N+](=O)[O-])cc1C(=O)Nc1cccc(C)n1	-0.6	10.9	-57.6	-2.0	-14.4
Cc1c(C(=O)Nc2ccccc2)cn2c(nc3ccccc32)c1C#N	15.6	11.9	6.9	-11.2	.
COc1ccc(CC(=O)N(Cc2ccccc2)c2ccc(C)cc2)cc1OC	.	.	0.7	8.6	.
O=C(O)c1cc(N2N=C(C(F)(F)F)/C(=C/C=C/c3ccco3)C2=O)ccc1Cl	18.7	56.0*	46.4*	27.1	57.5
Cc1n[nH]c(=O)c2c(NC(=O)CSc3nnc(C4CC4)n3C)oc(C)c12	.	.	39.7*	9.6	-13.9
CN(C)c1ccc(NC(=O)c2ccc(N3CCOCC3)nc2)cc1	.	.	4.9	21.0	.
COc1ccccc1C(=O)NNC(=O)CN(C)S(=O)(=O)c1ccc(Cl)cc1	.	.	.	7.5	.
O=C(O)c1ccc2c(c1)C(=O)N(c1cccc(-c3nc4ccccc4s3)c1)C2=O	3.8	46.1	33.5	-24.8	-10.6
S=C(NCCc1ccc(Cl)cc1)NCc1ccccc1	.	.	-63.3	-3.0	-12.0
CCc1ccc2c(c1)C(C)=CC(C)(C)N2	11.8	26.5	-2.7	6.6	.
Cc1cc(C)n2nc(SCc3nnc(SCc4ccccc4C)s3)nc2n1	2.6	49.5	52.6*	7.3	69.2
Cc1ccc(C(=O)NCc2ccc3c(c2)OCO3)o1	.	.	-0.7	-15.7	.
N#CC1=C(N)Oc2n[nH]c(-c3cccs3)c2C1c1ccncc1 (centres undefined)	9.1	13.4	-0.4	2.1	.
CN(CCN1CCOCC1)C(=O)c1cc(COc2ccc(F)c(F)c2)on1	.	.	-0.5	-8.2	.
O=C(CSc1nc2ccccc2o1)N/N=C/c1ccc(O)c(O)c1	.	.	6.1	10.2	.
Fc1ccc(N=C2NN=C(c3cc(F)ccc3F)CS2)cc1	6.6	17.9	-218.3	19.2	-131.9*
Nc1nc(-c2cccc(Br)c2)cs1	6.5	4.6	-65.1	11.3	-40.6*
O=C(Nc1ccc(NC(=O)c2cccs2)c(Cl)c1)c1cccs1	.	.	-1.3	39.9	.
O=[N+]([O-])c1cccc(NNS(=O)(=O)c2ccccc2F)c1	.	.	-2.1	39.3	.
CC1=NOC(=O)/C1=C\c1ccc(-c2ccc(Br)cc2)o1	1.5	6.9	41.6*	47.6	11.9
CC[C@]12c3[nH]c4cc(CCC(=O)N(C)C)ccc4c3CCN1C(=O)[C@@H](CC(=O)NCC13CC4CC(CC(C4)C1)C3)C[C@@H]2C(=O)N1CCN(C(=O)c2ccco2)CC1	.	.	2.4	10.9	.
Cc1ccc(S(=O)(=O)N2CCN(C(=O)Cn3cnc4c3c(=O)n(C)c(=O)n4C)CC2)cc1C	.	.	-5.7	-2.3	.
CCc1nc2sc3c(=O)[nH]cnc3c2c2c1CSC(C)(C)C2	.	.	37.4*	28.8	30.5
COc1ccc(-c2nnc(SC)nc2-c2ccc(OC)c([N+](=O)[O-])c2)cc1[N+](=O)[O-]	.	.	33.9	42.3	13.4
COc1ccc(NS(=O)(=O)c2cc(C)ccc2OC)cc1OC	-1.9	10.4	3.7	-12.6	.
SMILES	G6PDH counter	Diaphorase inh	HKDC1 inh	PfG6PD inh	HKDC1 act conf
CC(C)c1nc2oc3c(NCCO)ncnc3c2c2c1COC(C)(C)C2	.	.	45.7*	55.7	66.2
O=C(O)c1ccc(S(=O)(=O)/N=C2\C=C(Nc3ccccc3F)C(=O)c3ccccc32)cc1	.	.	80.6*	93.0*	75.7
Fc1ccccc1N=C1NN=C(c2ccccc2)CS1	8.3	16.4	-82.5	1.2	-53.4*
Cc1ccc(NC2=C/C(=N/S(=O)(=O)c3cccs3)c3ccccc3C2=O)cc1C	32.4	11.0	14.6	-2.9	.
CCOc1ccc(-c2csc3nc[nH]c(=O)c23)cc1	.	.	-3.7	-1.7	.
CC1=C(C(=O)N(C(C)C)C(C)C)CC(CC(=O)NCCN2CCOCC2)C(=O)N1Cc1ccccc1 (centres undefined)	.	.	.	-20.7	.
O=c1c2ccccc2nc(/C=C/c2cccnc2)n1Cc1ccccc1	9.7	14.4	81.4*	24.5	60.7
O=S(=O)(c1cccc(COc2ccc(Cl)cc2Cl)c1)N1CCOCC1	.	.	38.6*	22.8	-37.1
O=C1c2ccccc2-c2onc3ccc(Oc4ccccc4)c1c23	27.9	25.3	34.4	38.4	28.2

High-throughput results deposited in PubChem BioAssay by Sanford-Burnham Center for Chemical Genomics.
